Source: ChEMBL document CHEMBL3797186, “Single Residue Substitutions That Confer Voltage-Gated Sodium Ion Channel Subtype Selectivity in the NaV1.7 Inhibitory Peptide GpTx-1” (J Med Chem, 2016)
Positions of bridges follow the written chain, without caps; N, C: chain ends. Non-standard residues stand in square brackets, D forms with d. Residues, ends and D or L forms follow the SMILES beside them. 1Nal = N[C@@H](Cc1cccc2ccccc12)C(=O)O

Legend:
Assay type in all cases: cell-based
[1] = target: T1, Sodium channel protein type 5 subunit alpha (Homo sapiens, UniProt Q14524); assay: Inhibition of human Nav1.5 expressed in HEK293 cells assessed as inward peak current by ion-works quattro patch clamp electrophysiology method
In short: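 Stable HEK293 line expressing human NaV1.5, recorded by population patch clamp on the IonWorks Quattro.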

[2] = target: T1, Sodium channel protein type 5 subunit alpha; assay: Inhibition of human Nav1.5 expressed in HEK293 cells by whole cell patch clamp electrophysiology method
In short: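 Stable HEK293 line expressing human NaV1.5, recorded on the PatchXpress 7000A. Percent inhibition versus concentration was pooled from at least 10 cells, with two to three points per concentration. The pooled set was fitted with a four-parameter Hill equation to give a single IC50 curve.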

[3] = target: Sodium channel protein type 9 subunit alpha (Homo sapiens, UniProt Q15858); assay: Inhibition of human Nav1.7 expressed in HEK293 cells assessed as inward peak current by ion-works quattro patch clamp electrophysiology method
Sodium channel protein type 9 subunit alpha, sequence (Q15858 whole entry): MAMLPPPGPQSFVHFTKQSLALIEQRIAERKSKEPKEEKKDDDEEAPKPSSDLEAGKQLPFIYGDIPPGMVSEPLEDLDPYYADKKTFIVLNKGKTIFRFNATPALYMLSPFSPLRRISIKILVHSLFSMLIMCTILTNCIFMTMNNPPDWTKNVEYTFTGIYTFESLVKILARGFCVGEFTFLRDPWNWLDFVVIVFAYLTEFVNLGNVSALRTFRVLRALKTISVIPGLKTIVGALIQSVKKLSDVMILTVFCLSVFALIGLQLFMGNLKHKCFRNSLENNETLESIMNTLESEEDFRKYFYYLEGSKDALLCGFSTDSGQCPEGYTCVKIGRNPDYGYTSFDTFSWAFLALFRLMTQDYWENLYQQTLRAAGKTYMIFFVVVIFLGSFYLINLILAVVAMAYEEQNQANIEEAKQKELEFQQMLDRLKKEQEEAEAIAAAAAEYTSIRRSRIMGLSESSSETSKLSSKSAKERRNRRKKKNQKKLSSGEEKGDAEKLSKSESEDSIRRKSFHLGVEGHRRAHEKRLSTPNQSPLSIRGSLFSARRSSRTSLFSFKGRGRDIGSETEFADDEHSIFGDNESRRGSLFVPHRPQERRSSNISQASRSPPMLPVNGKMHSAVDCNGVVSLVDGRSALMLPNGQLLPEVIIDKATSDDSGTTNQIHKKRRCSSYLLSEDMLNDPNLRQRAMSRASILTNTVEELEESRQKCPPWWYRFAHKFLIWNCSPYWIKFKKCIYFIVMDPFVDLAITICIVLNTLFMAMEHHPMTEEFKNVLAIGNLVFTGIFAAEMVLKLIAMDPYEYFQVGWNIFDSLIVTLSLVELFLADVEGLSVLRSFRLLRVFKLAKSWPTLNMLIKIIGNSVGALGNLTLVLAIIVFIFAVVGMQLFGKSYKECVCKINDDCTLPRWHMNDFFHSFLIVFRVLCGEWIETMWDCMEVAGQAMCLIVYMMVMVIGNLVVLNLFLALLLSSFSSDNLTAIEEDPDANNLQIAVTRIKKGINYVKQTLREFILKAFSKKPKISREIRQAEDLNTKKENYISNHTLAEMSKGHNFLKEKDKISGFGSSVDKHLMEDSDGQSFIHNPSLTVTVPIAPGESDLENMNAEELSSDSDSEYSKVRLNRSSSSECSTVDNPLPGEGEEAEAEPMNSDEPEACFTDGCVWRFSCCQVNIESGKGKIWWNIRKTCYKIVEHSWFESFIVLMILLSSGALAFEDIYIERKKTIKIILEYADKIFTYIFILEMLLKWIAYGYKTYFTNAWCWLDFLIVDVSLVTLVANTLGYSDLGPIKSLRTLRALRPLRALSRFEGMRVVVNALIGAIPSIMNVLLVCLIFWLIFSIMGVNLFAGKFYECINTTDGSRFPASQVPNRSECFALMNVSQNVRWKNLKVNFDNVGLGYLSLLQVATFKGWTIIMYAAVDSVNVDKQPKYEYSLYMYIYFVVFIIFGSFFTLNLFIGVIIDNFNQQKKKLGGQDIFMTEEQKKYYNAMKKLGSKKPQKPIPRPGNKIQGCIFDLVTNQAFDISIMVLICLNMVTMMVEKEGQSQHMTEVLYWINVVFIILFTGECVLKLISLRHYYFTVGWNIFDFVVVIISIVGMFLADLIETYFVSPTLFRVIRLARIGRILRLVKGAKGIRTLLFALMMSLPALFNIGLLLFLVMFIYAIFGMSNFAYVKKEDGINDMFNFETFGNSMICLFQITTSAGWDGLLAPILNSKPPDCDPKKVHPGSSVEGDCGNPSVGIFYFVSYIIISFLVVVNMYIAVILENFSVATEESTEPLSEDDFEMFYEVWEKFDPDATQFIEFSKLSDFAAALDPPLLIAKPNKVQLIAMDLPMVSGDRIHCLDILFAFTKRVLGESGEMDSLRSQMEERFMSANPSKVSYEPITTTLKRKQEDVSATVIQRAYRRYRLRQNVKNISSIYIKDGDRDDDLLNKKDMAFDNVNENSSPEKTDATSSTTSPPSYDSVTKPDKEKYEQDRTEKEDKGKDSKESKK

T1 sequence (Q14524 whole entry): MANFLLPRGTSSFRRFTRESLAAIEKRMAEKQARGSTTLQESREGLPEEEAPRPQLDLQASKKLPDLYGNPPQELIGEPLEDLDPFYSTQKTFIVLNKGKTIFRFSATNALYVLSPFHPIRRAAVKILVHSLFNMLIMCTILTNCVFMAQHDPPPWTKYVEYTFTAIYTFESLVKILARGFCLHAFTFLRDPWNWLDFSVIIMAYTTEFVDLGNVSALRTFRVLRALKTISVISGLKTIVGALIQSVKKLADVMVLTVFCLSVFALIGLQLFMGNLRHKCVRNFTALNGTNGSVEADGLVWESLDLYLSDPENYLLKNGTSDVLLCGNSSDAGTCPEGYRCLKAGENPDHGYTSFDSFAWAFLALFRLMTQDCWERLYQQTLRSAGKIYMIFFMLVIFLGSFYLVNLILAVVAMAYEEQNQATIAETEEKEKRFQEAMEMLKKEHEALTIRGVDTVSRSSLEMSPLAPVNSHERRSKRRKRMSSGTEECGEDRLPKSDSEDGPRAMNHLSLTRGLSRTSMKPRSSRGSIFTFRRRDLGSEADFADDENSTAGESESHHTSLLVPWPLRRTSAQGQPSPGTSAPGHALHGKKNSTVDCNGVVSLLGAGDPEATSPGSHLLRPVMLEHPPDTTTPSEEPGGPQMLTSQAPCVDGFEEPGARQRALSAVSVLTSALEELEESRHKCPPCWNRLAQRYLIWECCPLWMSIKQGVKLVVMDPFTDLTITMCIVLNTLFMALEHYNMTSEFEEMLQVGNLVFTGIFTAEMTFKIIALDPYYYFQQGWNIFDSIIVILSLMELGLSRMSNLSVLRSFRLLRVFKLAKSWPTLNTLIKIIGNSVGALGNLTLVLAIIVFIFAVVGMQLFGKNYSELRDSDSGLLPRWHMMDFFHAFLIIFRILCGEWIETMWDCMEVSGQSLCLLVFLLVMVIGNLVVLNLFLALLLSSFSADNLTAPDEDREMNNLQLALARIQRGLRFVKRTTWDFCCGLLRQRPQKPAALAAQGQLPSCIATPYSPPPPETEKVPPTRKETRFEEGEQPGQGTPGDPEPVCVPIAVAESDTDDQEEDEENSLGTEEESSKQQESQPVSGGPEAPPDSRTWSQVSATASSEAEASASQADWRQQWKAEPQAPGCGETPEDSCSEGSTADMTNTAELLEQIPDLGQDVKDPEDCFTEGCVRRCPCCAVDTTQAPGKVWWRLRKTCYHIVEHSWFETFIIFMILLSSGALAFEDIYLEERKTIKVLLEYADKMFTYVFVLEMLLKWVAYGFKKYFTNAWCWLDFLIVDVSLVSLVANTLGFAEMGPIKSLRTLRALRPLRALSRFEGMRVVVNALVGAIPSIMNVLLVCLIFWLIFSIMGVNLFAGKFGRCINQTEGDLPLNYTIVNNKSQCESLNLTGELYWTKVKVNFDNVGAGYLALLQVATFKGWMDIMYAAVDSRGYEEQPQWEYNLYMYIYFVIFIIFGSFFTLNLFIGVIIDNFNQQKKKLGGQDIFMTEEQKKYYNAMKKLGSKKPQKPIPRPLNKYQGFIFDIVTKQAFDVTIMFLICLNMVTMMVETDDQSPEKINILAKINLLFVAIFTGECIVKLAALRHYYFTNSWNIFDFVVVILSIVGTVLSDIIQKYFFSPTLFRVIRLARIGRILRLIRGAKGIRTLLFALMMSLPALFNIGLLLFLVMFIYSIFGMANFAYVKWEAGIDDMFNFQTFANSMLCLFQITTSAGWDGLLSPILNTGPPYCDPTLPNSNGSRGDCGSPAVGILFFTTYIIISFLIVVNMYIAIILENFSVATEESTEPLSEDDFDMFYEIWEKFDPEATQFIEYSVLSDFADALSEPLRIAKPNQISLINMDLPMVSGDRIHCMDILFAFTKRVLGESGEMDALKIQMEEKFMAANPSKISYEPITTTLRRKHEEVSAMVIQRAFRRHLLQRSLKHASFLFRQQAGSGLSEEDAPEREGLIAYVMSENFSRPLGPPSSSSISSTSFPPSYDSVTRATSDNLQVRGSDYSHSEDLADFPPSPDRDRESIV

CC[C@H](C)[C@@H]1NC(=O)[C@@H]2CSSC[C@@H]3NC(=O)[C@H](C(C)C)NC(=O)[C@H](CC(C)C)NC(=O)[C@H](CC(N)=O)NC(=O)[C@@H]4CCCN4C(=O)[C@H](CCCNC(=N)N)NC(=O)[C@H](CSSC[C@H](NC(=O)[C@@H](N)CC(=O)O)C(=O)N[C@@H](CC(C)C)C(=O)NCC(=O)N[C@@H](Cc4ccccc4)C(=O)N[C@@H](CCSC)C(=O)N[C@@H](CCCNC(=N)N)C(=O)N[C@@H](CCCCN)C(=O)N2)NC(=O)[C@H](CSSC[C@@H](C(=O)N[C@@H](CCCCN)C(=O)N[C@@H](Cc2ccc(O)cc2)C(=O)N[C@H](C(=O)N[C@@H](Cc2ccccc2)C(=O)O)C(C)C)NC(=O)[C@H](Cc2c[nH]c4ccccc24)NC(=O)[C@H](CCCCN)NC(=O)[C@H](Cc2cnc[nH]2)NC(=O)[C@H]([C@@H](C)O)NC(=O)[C@H](CCCNC(=N)N)NC(=O)[C@H](CO)NC3=O)NC(=O)[C@H](CCCCN)NC(=O)[C@H](CC(=O)O)NC(=O)[C@H](CC(N)=O)NC(=O)[C@H](CC(=O)O)NC(=O)[C@@H]2CCCN2C1=O (stereo in doubt)
IC50 [1]: > 5 µM | IC50 [2]: > 10 µM

CC[C@H](C)[C@@H]1NC(=O)[C@@H]2CSSC[C@@H]3NC(=O)[C@H](C(C)C)NC(=O)[C@H](CC(C)C)NC(=O)[C@H](CC(N)=O)NC(=O)[C@@H]4CCCN4C(=O)[C@H](CCCNC(=N)N)NC(=O)[C@H](CSSC[C@H](NC(=O)[C@@H](N)CC(=O)O)C(=O)N[C@@H](CC(C)C)C(=O)NCC(=O)N[C@@H](Cc4ccccc4)C(=O)N[C@@H](CCSC)C(=O)N[C@@H](CCCNC(=N)N)C(=O)N[C@@H](CCCCN)C(=O)N2)NC(=O)[C@H](CSSC[C@@H](C(=O)N[C@@H](CCCCN)C(=O)N[C@@H](Cc2ccc(O)cc2)C(=O)N[C@H](C(=O)N[C@@H](Cc2ccccc2)C(N)=O)C(C)C)NC(=O)[C@H](Cc2cccc4ccccc24)NC(=O)[C@H](CCCCN)NC(=O)[C@H](Cc2cnc[nH]2)NC(=O)[C@H]([C@@H](C)O)NC(=O)[C@H](CCCNC(=N)N)NC(=O)[C@H](CO)NC3=O)NC(=O)[C@H](CCCCN)NC(=O)[C@H](CC(=O)O)NC(=O)[C@H](CC(N)=O)NC(=O)[C@H](CC(=O)O)NC(=O)[C@@H]2CCCN2C1=O (H-DCLGFMRKCIPDNDKCCRPNLVCSRTHK[1Nal]CKYVF-NH2; disulfide 2-17, 9-23, 16-30)
IC50 [1]: > 5 µM | IC50 [2]: > 10 µM

CC[C@H](C)[C@@H]1NC(=O)[C@@H]2CSSC[C@@H]3NC(=O)[C@H](C(C)C)NC(=O)[C@H](CC(C)C)NC(=O)[C@H](CC(N)=O)NC(=O)[C@@H]4CCCN4C(=O)[C@H](CCCNC(=N)N)NC(=O)[C@H](CSSC[C@H](NC(=O)[C@@H](N)CC(=O)O)C(=O)N[C@@H](CC(C)C)C(=O)NCC(=O)N[C@@H](Cc4ccccc4)C(=O)N[C@@H](CCSC)C(=O)N[C@@H](CCCNC(=N)N)C(=O)N[C@@H](CCCCN)C(=O)N2)NC(=O)[C@H](CSSC[C@@H](C(=O)N[C@@H](CCC(=O)O)C(=O)N[C@@H](Cc2ccc(O)cc2)C(=O)N[C@H](C(=O)N[C@@H](Cc2ccccc2)C(N)=O)C(C)C)NC(=O)[C@H](Cc2c[nH]c4ccccc24)NC(=O)[C@H](CCCCN)NC(=O)[C@H](Cc2cnc[nH]2)NC(=O)[C@H]([C@@H](C)O)NC(=O)[C@H](CCCNC(=N)N)NC(=O)[C@H](CO)NC3=O)NC(=O)[C@H](CCCCN)NC(=O)[C@H](CC(=O)O)NC(=O)[C@H](CC(N)=O)NC(=O)[C@H](CC(=O)O)NC(=O)[C@@H]2CCCN2C1=O (H-DCLGFMRKCIPDNDKCCRPNLVCSRTHKWCEYVF-NH2; disulfide 2-17, 9-23, 16-30)
IC50 [3]: > 5 µM | IC50 [1]: > 5 µM

CC[C@H](C)[C@@H]1NC(=O)[C@@H]2CSSC[C@@H]3NC(=O)[C@H](C(C)C)NC(=O)[C@H](CC(C)C)NC(=O)[C@H](CCC(=O)O)NC(=O)[C@@H]4CCCN4C(=O)[C@H](CCCNC(=N)N)NC(=O)[C@H](CSSC[C@H](NC(=O)[C@@H](N)CC(=O)O)C(=O)N[C@@H](CC(C)C)C(=O)NCC(=O)N[C@@H](Cc4ccccc4)C(=O)N[C@@H](CCSC)C(=O)N[C@@H](CCCNC(=N)N)C(=O)N[C@@H](CCCCN)C(=O)N2)NC(=O)[C@H](CSSC[C@@H](C(=O)N[C@@H](CCCCN)C(=O)N[C@@H](Cc2ccc(O)cc2)C(=O)N[C@H](C(=O)N[C@@H](Cc2ccccc2)C(N)=O)C(C)C)NC(=O)[C@H](Cc2c[nH]c4ccccc24)NC(=O)[C@H](CCCCN)NC(=O)[C@H](Cc2cnc[nH]2)NC(=O)[C@H]([C@@H](C)O)NC(=O)[C@H](CCCNC(=N)N)NC(=O)[C@H](CO)NC3=O)NC(=O)[C@H](CCCCN)NC(=O)[C@H](CC(=O)O)NC(=O)[C@H](CC(N)=O)NC(=O)[C@H](CC(=O)O)NC(=O)[C@@H]2CCCN2C1=O (H-DCLGFMRKCIPDNDKCCRPELVCSRTHKWCKYVF-NH2; disulfide 2-17, 9-23, 16-30)
IC50 [3]: 1.4 µM | IC50 [1]: > 5 µM

CC[C@H](C)[C@@H]1NC(=O)[C@@H]2CSSC[C@@H]3NC(=O)[C@H](C(C)C)NC(=O)[C@H](CC(C)C)NC(=O)[C@H](CC(N)=O)NC(=O)[C@@H]4CCCN4C(=O)[C@H](CCCNC(=N)N)NC(=O)[C@H](CSSC[C@H](NC(=O)[C@@H](N)CC(=O)O)C(=O)N[C@@H](CC(C)C)C(=O)NCC(=O)N[C@@H](Cc4ccccc4)C(=O)N[C@@H](CCSC)C(=O)N[C@@H](CCCNC(=N)N)C(=O)N[C@@H](CCCCN)C(=O)N2)NC(=O)[C@H](CSSC[C@@H](C(=O)N[C@@H](CCCCN)C(=O)N[C@@H](Cc2ccc(O)cc2)C(=O)N[C@H](C(=O)N[C@@H](Cc2ccccc2)C(N)=O)C(C)C)NC(=O)[C@H](Cc2c[nH]c4ccccc24)NC(=O)[C@H](CCCCN)NC(=O)[C@H](Cc2cnc[nH]2)NC(=O)[C@H]([C@@H](C)O)NC(=O)[C@H](CCCNC(=N)N)NC(=O)[C@H](CO)NC3=O)NC(=O)[C@H](CCCCN)NC(=O)[C@H](CC(=O)O)NC(=O)[C@H](CC(N)=O)NC(=O)[C@H](CC(=O)O)NC(=O)[C@H](Cc2c[nH]c3ccccc23)NC1=O (H-DCLGFMRKCIWDNDKCCRPNLVCSRTHKWCKYVF-NH2; disulfide 2-17, 9-23, 16-30)
IC50 [3]: 0.08 µM | IC50 [1]: > 5 µM

CC[C@H](C)[C@@H]1NC(=O)[C@@H]2CSSC[C@@H]3NC(=O)[C@H](C(C)C)NC(=O)[C@H](CC(C)C)NC(=O)[C@H](CC(N)=O)NC(=O)[C@@H]4CCCN4C(=O)[C@H](CCCNC(=N)N)NC(=O)[C@H](CSSC[C@H](NC(=O)[C@@H](N)CC(=O)O)C(=O)N[C@@H](CC(C)C)C(=O)NCC(=O)N[C@@H](Cc4ccccc4)C(=O)N[C@@H](CCSC)C(=O)N[C@@H](CCCNC(=N)N)C(=O)N[C@@H](CCCCN)C(=O)N2)NC(=O)[C@@H](CSSC[C@@H](C(=O)N[C@@H](CCCCN)C(=O)N[C@@H](Cc2ccc(O)cc2)C(=O)N[C@H](C(=O)N[C@@H](Cc2ccccc2)C(N)=O)C(C)C)NC(=O)[C@H](Cc2c[nH]c4ccccc24)NC(=O)[C@H](CCCCN)NC(=O)[C@H](Cc2cnc[nH]2)NC(=O)[C@H](C)NC(=O)[C@H](CCCNC(=N)N)NC(=O)[C@H](CO)NC3=O)NC(=O)[C@H](CCCCN)NC(=O)[C@H](CC(=O)O)NC(=O)[C@H](CC(N)=O)NC(=O)[C@H](CC(=O)O)NC(=O)[C@@H]2CCCN2C1=O
IC50 [3]: 0.26 µM | IC50 [1]: > 5 µM
